Results as given in ChEMBL document CHEMBL1152538, “Synthesis and biological evaluation of asymmetric gramicidin S analogues containing modified D-phenylalanine residues” (Bioorg Med Chem, 2009).
*1 amine or outer side, *2 acyl side, *3 side chain or, on linkers, in order; H or OH if unused. Where a SMILES comes first, the peptide text is derived from it. [ ]: non-standard residue; d: D form. The star is where a group is joined. X4 = O=C([C@H](Cc1ccc(N(Cc2ccccc2)Cc2ccccc2)cc1)N[*:1])[*:2]; Phe(4-NO2) = N[C@@H](Cc1ccc([N+](=O)[O-])cc1)C(=O)O; X3 = O=C([C@H](Cc1ccc(NCc2ccccc2)cc1)N[*:1])[*:2]; X5 = O=C(C(c1ccccc1)(c1ccccc1)c1ccccc1)*; Phe(4-NH2) = Nc1ccc(C[C@H](N)C(=O)O)cc1; Orn = NCCC[C@H](N)C(=O)O

Legend:
Staphylococcus aureus [1] = test: Antibacterial activity against Staphylococcus aureus 7323 after 24 to 96 hrs by well microplate assay; assay type: functional
How it was run: (§1)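 Strains were kept at -70 °C, grown at 30 °C on sheep-blood Columbia agar, and suspended in saline to OD595 0.1, then diluted 10×. Inoculum was added at 2 µL per 100 µL Nutrient Broth with yeast extract (2 g/400 mL). Peptide stocks were 4 g/L in ethanol, diluted to 1000 mg/L in water, then twofold in broth (64–1 mg/L). Plates were held at 30 °C for 24–96 h. MIC was the lowest concentration inhibiting growth.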

Staphylococcus aureus [2] = test: Antibacterial activity against Staphylococcus aureus 7388 after 24 to 96 hrs by well microplate assay; assay type: functional; how it was run: as §1
Enterococcus faecalis = test: Antibacterial activity against Enterococcus faecalis 1131 after 24 to 96 hrs by well microplate assay; assay type: functional; how it was run: as §1
Escherichia coli = test: Antibacterial activity against Escherichia coli ATCC 25922 after 24 to 96 hrs by well microplate assay; assay type: functional; how it was run: as §1
Pseudomonas aeruginosa [3] = test: Antibacterial activity against Pseudomonas aeruginosa AK1 after 24 to 96 hrs by well microplate assay; assay type: functional; how it was run: as §1
Pseudomonas aeruginosa [4] = test: Antibacterial activity against Pseudomonas aeruginosa ATCC 19582 after 24 to 96 hrs by well microplate assay; assay type: functional; how it was run: as §1
Streptococcus mitis [5] = test: Antibacterial activity against Streptococcus mitis BMS after 24 to 96 hrs by well microplate assay; assay type: functional; how it was run: as §1
Streptococcus mitis [6] = test: Antibacterial activity against Streptococcus mitis ATCC 33399 after 24 to 96 hrs by well microplate assay; assay type: functional; how it was run: as §1
[7] = system: coagulase-negative Staphylococcus; test: Antibacterial activity against coagulase-negative Staphylococcus CNS 5277 after 24 to 96 hrs by well microplate assay
[8] = system: coagulase-negative Staphylococcus; test: Antibacterial activity against coagulase-negative Staphylococcus CNS 5115 after 24 to 96 hrs by well microplate assay
[9] = system: coagulase-negative Staphylococcus; test: Antibacterial activity against coagulase-negative Staphylococcus CNS 7368 after 24 to 96 hrs by well microplate assay

Measured: MIC

CC(C)C[C@@H]1NC(=O)[C@H](CCCN)NC(=O)[C@H](C(C)C)NC(=O)[C@@H]2CCCN2C(=O)[C@H](Cc2ccccc2)NC(=O)[C@H](CC(C)C)NC(=O)[C@H](CCCN)NC(=O)[C@H](C(C)C)NC(=O)[C@@H]2CCCN2C(=O)[C@H](Cc2ccc(NC(=O)C(c3ccccc3)(c3ccccc3)c3ccccc3)cc2)NC1=O (cyclo(FPV[Orn]L[Phe(4-NH2)](X5)PV[Orn]L))
64 mg/L: Streptococcus mitis [5]
> 64 mg/L: all other assays above

CC(C)C[C@@H]1NC(=O)[C@H](CCCN)NC(=O)[C@H](C(C)C)NC(=O)[C@@H]2CCCN2C(=O)[C@H](Cc2ccccc2)NC(=O)[C@H](CC(C)C)NC(=O)[C@H](CCCN)NC(=O)[C@H](C(C)C)NC(=O)[C@@H]2CCCN2C(=O)[C@H](Cc2ccc(N)cc2)NC1=O (cyclo(FPV[Orn]L[Phe(4-NH2)]PV[Orn]L))
8 mg/L: Streptococcus mitis [5]
64 mg/L: Enterococcus faecalis | Escherichia coli
16 mg/L: Staphylococcus aureus [2] | [7] | [9]
> 64 mg/L: Pseudomonas aeruginosa [3] | Pseudomonas aeruginosa [4]
32 mg/L: all other assays above

CC(C)C[C@@H]1NC(=O)[C@H](CCCN)NC(=O)[C@H](C(C)C)NC(=O)[C@@H]2CCCN2C(=O)[C@H](Cc2ccccc2)NC(=O)[C@H](CC(C)C)NC(=O)[C@H](CCCN)NC(=O)[C@H](C(C)C)NC(=O)[C@@H]2CCCN2C(=O)[C@H](Cc2ccc([N+](=O)[O-])cc2)NC1=O (cyclo(FPV[Orn]L[Phe(4-NO2)]PV[Orn]L))
> 64 mg/L: Pseudomonas aeruginosa [3] | Pseudomonas aeruginosa [4]
32 mg/L: Enterococcus faecalis | Streptococcus mitis [5] | Streptococcus mitis [6]
64 mg/L: Escherichia coli
16 mg/L: all other assays above

CC(C)C[C@@H]1NC(=O)[C@H](CCCN)NC(=O)[C@H](C(C)C)NC(=O)[C@@H]2CCCN2C(=O)[C@H](Cc2ccccc2)NC(=O)[C@H](CC(C)C)NC(=O)[C@H](CCCN)NC(=O)[C@H](C(C)C)NC(=O)[C@@H]2CCCN2C(=O)[C@H](Cc2ccc(NCc3ccccc3)cc2)NC1=O (cyclo(FPV[Orn]L[X3]PV[Orn]L))
64 mg/L: Staphylococcus aureus [2] | Streptococcus mitis [5] | Streptococcus mitis [6] | [7] | [9]
> 64 mg/L: all other assays above

CC(C)C[C@@H]1NC(=O)[C@H](CCCN)NC(=O)[C@H](C(C)C)NC(=O)[C@@H]2CCCN2C(=O)[C@H](Cc2ccccc2)NC(=O)[C@H](CC(C)C)NC(=O)[C@H](CCCN)NC(=O)[C@H](C(C)C)NC(=O)[C@@H]2CCCN2C(=O)[C@H](Cc2ccc(N(Cc3ccccc3)Cc3ccccc3)cc2)NC1=O (cyclo(FPV[Orn]L[X4]PV[Orn]L))
64 mg/L: Streptococcus mitis [5] | Streptococcus mitis [6] | [7] | [9]
> 64 mg/L: all other assays above
